Source: paper PMC6076386 (Biochemistry, 2017)
Entries after “also recorded” stand apart in the source; their conditions may differ.

Key:
thrombin ABE I = details: cited from earlier work
[1] = tested on: thrombin ABE I region 65–84; details: cited from earlier work
[2] = target: Wild Type PPACK-IIa (human plasma thrombin), ABE I (Homo sapiens, UniProt P00734); assay: 2D 1H-15N HSQC NMR titration, wild-type PPACK-thrombin; type: binding; details: native PAR3 sequence, 15N-D54 and 15N-F47, PPACK-IIa; pH 6.5, 25 °C
Method in brief: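 Human plasma thrombin blocked with PPACK (4:1 inhibitor:enzyme, 37 °C, 30 min), buffer-exchanged into 25 mM H₃PO₄, 150 mM NaCl, 0.2 mM EDTA, 10% D₂O, pH 6.5, 25 °C. ¹⁵N-labeled PAR3(44–56) held at 50 μM while thrombin (starting 210 μM) was serially diluted, spanning 4:1 to 0.1:1 ratios. Chemical-shift changes were fitted with a ligand-normalized quadratic for K_D. At least triplicate; Monte-Carlo errors assumed 10% dilution error.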

PAR3 (Homo sapiens) = PAR3 (Homo sapiens) (UniProt O00254); assay: fluorescence titration; details: cited from earlier work

| Substance | binding by X-ray crystallography (thrombin ABE I) | HDX-MS binding region [1] | binding affinity by 15N-HSQC NMR titration [2] | Kd (PAR3 (Homo sapiens)) |
| --- | --- | --- | --- | --- |
| PAR3 (^44Q N T ^15F E E F P L S ^15D I E[56]) [PAR3 (44–56)] | confirmed to bind in a specific manner to thrombin ABE I | both bind to the thrombin ABE I region 65–84 | binding affinities could not be determined; also recorded: bound too tightly to thrombin |  |
| Thrombin (from UniProt P00734) |  |  |  | 2 µM |
| hirudin [reference compound] |  | both bind to the thrombin ABE I region 65–84 |  |  |
